Experimental data as given in ChEMBL document CHEMBL1152313, “Cytotoxic and HIF-1alpha inhibitory compounds from Crossosoma bigelovii” (J Nat Prod, 2009).
Calls of active or inactive are those of the source. The rule behind the calls is not given here.

How the values were obtained:
[1] = test system: U-251; experiment: Growth inhibition of human U251 cells stably transfected with pGL2-TK-HRE plasmid after 24 hrs; assay type: cell-based; conditions: u-251, 24 h
[2] = biological target: T1, Hypoxia inducible factors; HIF-1-alpha, HIF-2-alpha (Homo sapiens, UniProt Q16665+Q99814); experiment: Inhibition of HIF1 activation in human U251 cells stably transfected in pGL2-TK-HRE plasmid under hypoxic condition after 16 to 24 hrs by luciferase reporter gene assay; assay type: cell-based; conditions: u-251
[3] = test system: U-251; experiment: Growth inhibition of human U251 cells stably transfected with pGL3 plasmid after 24 hrs; assay type: cell-based; conditions: u-251, 24 h
[4] = test system: MCF7; experiment: Cytotoxicity against human MCF7 cells by MTT assay; assay type: functional
Outline: (§1)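 Cells were grown in MEM with 10% fetal calf serum, 0.1 g L⁻¹ penicillin G and 0.1 g L⁻¹ streptomycin sulfate. They were seeded into 96-well plates one day before dosing and incubated overnight at 37 °C. Compounds were dissolved in DMSO, diluted in medium to several concentrations and left on the cells for six days. Survival was read colorimetrically by MTT at 547 nm, with adriamycin as reference.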

[5] = test system: A549; experiment: Cytotoxicity against human A549 cells by MTT assay; assay type: functional
[6] = test system: HT-29; experiment: Cytotoxicity against human HT-29 cells by MTT assay; assay type: functional; outline: as §1
[7] = test system: U-251; experiment: Reduction in VEGF mRNA expression in wild type human U251 cells under hypoxic condition after 8 hrs; assay type: functional, cell-based
Outline: (§2)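 Wild-type U251 cells treated 8 or 16 h under hypoxia (1% O₂, 37 °C). Total RNA isolated; 500 ng reverse-transcribed (10 min 25 °C, 30 min 48 °C, 5 min 95 °C). VEGF or CA9 transcript quantified by real-time PCR on 5 ng cDNA in triplicate (2 min 50 °C, 10 min 95 °C, then 40 cycles of 15 s 95 °C and 1 min 60 °C).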

[8] = test system: U-251; experiment: Inhibition of HIF1alpha protein expression in wild type human U251 cells under hypoxic condition at 0.025 uM treated 16 hrs before hypoxia induction; assay type: functional, cell-based
[9] = biological target: T1, Hypoxia inducible factors; HIF-1-alpha, HIF-2-alpha; experiment: Inhibition of HIF1 activation in human U251 cells transiently transfected in pGL2-TK-HRE plasmid under hypoxic condition at 0.1 to 0.005 uM after 16 hrs by luciferase reporter gene assay; assay type: cell-based; conditions: U-251
Outline: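 Wild-type U251 cells transiently transfected with pGL2-TK-HRE using Effectene for 16 h. Medium then changed and compound added for 16 h under hypoxia (1% O₂, 5% CO₂, 37 °C) or normoxia (21% O₂). Luciferase read with Steady Glo reagent.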

[10] = test system: U-251; experiment: Inhibition of HIF1alpha protein expression in wild type human U251 cells under hypoxic condition at 0.025 uM treated 8 hrs before hypoxia induction; assay type: functional, cell-based
[11] = test system: U-251; experiment: Reduction in carbonic anhydrase 9 mRNA expression in wild type human U251 cells under hypoxic condition at 0.1 uM after 8 hrs; assay type: functional, cell-based; outline: as §2
[12] = test system: U-251; experiment: Reduction in VEGF mRNA expression in wild type human U251 cells under hypoxic condition after 16 hrs; assay type: functional, cell-based; outline: as §2
[13] = biological target: T1, Hypoxia inducible factors; HIF-1-alpha, HIF-2-alpha; experiment: Inhibition of HIF1 activation in human U251 cells stably transfected in pGL2-TK-HRE plasmid under hypoxic condition assessed as reduction of luciferase expression at 0.062 uM after 16 to 24 hrs by luciferase reporter gene assay; assay type: cell-based; design: scale not given: the % may be the effect or the level left; conditions: U-251
[14] = biological target: T1, Hypoxia inducible factors; HIF-1-alpha, HIF-2-alpha; experiment: Inhibition of HIF1 activation in human U251 cells stably transfected in pGL3 plasmid under hypoxic condition assessed as reduction of luciferase expression at 0.062 uM after 16 to 24 hrs by luciferase reporter gene assay; assay type: cell-based; design: scale not given: the % may be the effect or the level left; conditions: U-251
[15] = test system: U-251; experiment: Reduction in carbonic anhydrase 9 mRNA expression in wild type human U251 cells under hypoxic condition at 0.1 uM after 16 hrs; assay type: functional, cell-based; outline: as §2

SMILES | Activity [1] | EC50 [2] [nM] | Activity [3] | GI50 [4] [nM] | GI50 [5] [nM] | GI50 [6] [nM] | further results
CO[C@H]1C[C@H](O[C@H]2CC[C@]3(C=O)[C@H]4CC[C@]5(C)[C@@H](C6=CC(=O)OC6)CC[C@]5(O)[C@@H]4CC[C@]3(O)C2)O[C@H](C)[C@H]1O[C@@H]1O[C@H](CO[C@@H]2O[C@H](CO)[C@@H](O)[C@H](O)[C@H]2O)[C@@H](O)[C@H](O)[C@H]1O | Non-toxic | 40 | Non-toxic | – | – | – | –
CO[C@H]1C[C@H](O[C@H]2CC[C@]3(C=O)[C@H]4CC[C@]5(C)[C@@H](C6=CC(=O)OC6)CC[C@]5(O)[C@@H]4CC[C@]3(O)C2)O[C@H](C)[C@H]1O[C@@H]1O[C@H](CO)[C@@H](O)[C@H](O)[C@H]1O | Non-toxic | – | Non-toxic | – | – | – | –
CO[C@H]1[C@H](O[C@H]2CC[C@]3(C=O)[C@H]4CC[C@]5(C)[C@@H](C6=CC(=O)OC6)CC[C@]5(O)[C@@H]4CC[C@]3(O)C2)O[C@H](C)C[C@H]1O[C@@H]1O[C@H](CO)[C@@H](O)[C@H](O)[C@H]1O | Non-toxic | 600 | Non-toxic | 10 | 8 | 70 | –
Cc1cc(=O)c2c(O)cc(O[C@@H]3O[C@H](CO[C@@H]4O[C@@H](C)[C@H](O)[C@@H](O)[C@H]4O)[C@@H](O)[C@H](O)[C@H]3O)cc2o1 | – | – | – | 800 | 400 | 6000 | –
COc1c(O[C@@H]2O[C@H](CO[C@@H]3O[C@@H](C)[C@H](O)[C@@H](O)[C@H]3O)[C@@H](O)[C@H](O)[C@H]2O)cc2oc(C)cc(=O)c2c1O | – | – | – | 800 | 400 | 6000 | –
CC[C@@]1(O)C(=O)OCc2c1cc1n(c2=O)Cc2cc3c(CN(C)C)c(O)ccc3nc2-1 | – | – | – | – | – | – | Activity [7]: inactive
C[C@@H]1O[C@@H](O[C@H]2CC[C@]3(C=O)[C@H]4CC[C@]5(C)[C@@H](C6=CC(=O)OC6)CC[C@]5(O)[C@@H]4CC[C@]3(O)C2)[C@H](O)[C@H](O)[C@H]1O [CONVALLATOXIN] | Non-toxic | 20 | Non-toxic | – | – | – | Activity [8]: Active; Activity [9]: Active; Activity [10]: Active; Activity [11]: Active; Activity [12]: Active; Activity [7]: Active; Activity [13]: 77%; Activity [14]: 50%; Activity [15]: Active
COc1cccc2c1C(=O)c1c(O)c3c(c(O)c1C2=O)C[C@@](O)(C(=O)CO)C[C@@H]3O[C@H]1C[C@H](N)[C@H](O)[C@H](C)O1 [DOXORUBICIN] | – | 120 | – | 100 | 7 | 60 | –
COc1cc(O)c2c(=O)cc(C)oc2c1 [EUGENIN] | – | – | – | 10000 | 14000 | 25000 | –
Cc1cc(=O)c2c(O)cc(O)cc2o1 [NOREUGENIN] | – | – | – | > 50000 | > 50000 | > 50000 | –
COc1c(O)cc2oc(C)cc(=O)c2c1O [PISONIN B] | – | – | – | > 450000 | 225000 | 180000 | –
C[C@]12CC[C@H]3[C@@H](CC[C@]4(O)C[C@@H](O)CC[C@]34C=O)[C@@]1(O)CC[C@@H]2C1=CC(=O)OC1 [STROPHANTHIDIN] | Non-toxic | – | Non-toxic | – | – | – | –
